An excerpt weighted towards active compounds, which were near 4.6% of everything screened.
OX1R antag-1 – antagonists of human orexin 1 receptor (OX1R) | O43613 | OX1R-expressing cells, FRET antagonist read-out | inhibition, % at 6.6 µM | actives 1.8% (n = 330,000) | AID 485270; in the data active = inhibition mostly above about 38%, no sharp cut-off; inactive = mostly below about 40%;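 note: 0% = agonist challenge alone and 100% = reference antagonist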
TAAR1 agonist – agonists of human TAAR1 | activation, % at 3 µM | actives 0.99% (n = 360,000) | Q96RJ0 | CHO RD-HGA16 TAAR1, Fluo-8 calcium fluorescence; vehicle wells 0%, saturating PEA agonist 100%;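 active = activation above the mean activation of all test compounds in the run plus 3 SD, cut at about 38% in these data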
Target sequence (Q96RJ0 whole entry, looked up): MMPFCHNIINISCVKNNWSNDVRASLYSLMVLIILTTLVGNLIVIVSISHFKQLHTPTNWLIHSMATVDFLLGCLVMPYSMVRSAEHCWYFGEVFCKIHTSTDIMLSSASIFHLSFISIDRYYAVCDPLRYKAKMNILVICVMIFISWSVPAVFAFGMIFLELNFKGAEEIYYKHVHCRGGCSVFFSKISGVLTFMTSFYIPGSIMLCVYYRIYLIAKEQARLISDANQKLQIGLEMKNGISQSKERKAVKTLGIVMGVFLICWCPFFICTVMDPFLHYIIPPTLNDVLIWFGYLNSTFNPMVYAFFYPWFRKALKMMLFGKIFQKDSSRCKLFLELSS
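Repeats: no replicates (n 1) | Material: CHO-derived RD-HGA16 cells with stable Gα16 and human TAAR1 | Technique: Kinetic Fluo-8 calcium fluorescence | Schedule: 17-24 h seeding, 75 min 37 °C dye, 30 min RT | Evaluation: % activation from peak over basal fluorescence ratio, DMSO-to-PEA scaled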
GPR7 antag – antagonists of human GPR7 (neuropeptides B/W receptor 1); P48145; GPR7-expressing cells, fluorescence antagonist assay; inhibition, % at 4.4 µM; actives 1.1% (n = 290,000); AID 1861; in the data active = inhibition above about 16%, passing the limit was not always enough;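 note: cells stimulated with the agonist NPW; 0% = agonist with vehicle and 100% = vehicle without agonist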
Target sequence (P48145 whole entry, looked up): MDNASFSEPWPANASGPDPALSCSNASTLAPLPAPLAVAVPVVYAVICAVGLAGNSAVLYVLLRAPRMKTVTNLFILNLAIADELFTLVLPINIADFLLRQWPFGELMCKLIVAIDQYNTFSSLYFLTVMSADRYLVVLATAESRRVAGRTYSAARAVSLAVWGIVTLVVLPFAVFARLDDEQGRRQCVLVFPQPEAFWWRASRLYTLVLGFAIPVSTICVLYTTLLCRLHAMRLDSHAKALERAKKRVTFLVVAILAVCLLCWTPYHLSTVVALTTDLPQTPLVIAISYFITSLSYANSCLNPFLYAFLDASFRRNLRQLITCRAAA
CHO parental Ca – signal in parental CHO cells, OX1R antagonist counter-screen | actives 0.63% (n = 330,000) | inhibition, % at 5.6 µM | parental CHO-K1, ATP-induced calcium, Fluo-8 fluorescence;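 active = inhibition above that plate's mean sample inhibition plus 3 SD, cut at about 26% in these data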;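 note: 0% = ATP-challenged DMSO wells and 100% = DMSO wells without ATP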
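Material: Parental CHO cells | Reagent: ATP | Compound dosing: Single nominal dose of 5.6 µM per compound | Detection: Intracellular calcium via Fluo-8 no-wash fluorescent dye | Read-out: % inhibition of ATP-induced calcium mobilization | Benchmarks: Low control ATP plus DMSO, high control DMSO only | Replicates: Singlicate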
TAAR1 antag – antagonists of human TAAR1; inhibition, % at 3 µM; actives 1.5% (n = 360,000); AID 624466; CHO RD-HGA16 TAAR1, Fluo-8 calcium fluorescence, antagonist;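 active = inhibition above a per-plate cutoff, the mean inhibition of test compounds on that plate plus 3 SD, cut at about 49% in these data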;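 note: 0% = DMSO plus EC80 beta-PEA response and 100% = DMSO alone without agonist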
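Material: CHO RD-HGA16 cells bearing hTAAR1; compound dosing: one-point dosing, 3 µM nominal final; schedule: dye loading 75 min at 37 °C, then 30 min room temperature; measured by: calcium fluorescence with Fluo-8; control set: vehicle and agonist controls; replication: n of 1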
OX1R antag-2 – antagonists of human orexin 1 receptor. CHO/OX1R cells, Fluo-8 calcium fluorescence, orexin A. actives 0.43% (n = 330,000). inhibition, % at 5 µM. AID 434989. O43613;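 active = inhibition above its plate's threshold, mean inhibition of all tested compounds on the plate plus 3 SD, cut at about 37% in these data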;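 note: 0% = orexin A challenge wells and 100% = SB-334867-A antagonist wells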
GPR7 antag cf – human GPR7 antagonism, confirmation assay; inhibition, % at 4.4 µM; actives 52% (n = 2,400); shares compounds with GPR7 antag; GPR7-expressing cells, calcium fluorescence antagonist mode; in the data active = inhibition above about 24%;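 note: stimulated with the GPR7 agonist NPW; 0% = agonist plus vehicle and 100% = vehicle alone without agonist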
MCHR1 antagonist – MCHR1 (human) antagonism in GPR7 counter-screen. shares compounds with GPR7 antag. MCHR1-expressing cells, fluorescence antagonist assay. inhibition, % at 4.4 µM. actives 62% (n = 2,400). AID 2148; in the data active = inhibition above about 22%;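 note: 0% = vehicle with agonist and 100% = vehicle without agonist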
* hit, by the source's call; . = no result given.

SMILES	OX1R antag-1	TAAR1 agonist	GPR7 antag	CHO parental Ca	TAAR1 antag	OX1R antag-2	GPR7 antag cf	MCHR1 antagonist
CCOc1cc(CNCCO)cc(Br)c1OCc1ccc(Cl)cc1Cl	-7	11	42*	19	-4	41*	68*	77*
CC1(/[N+]([O-])=C\c2ccccc2F)CCCCC1=O (configuration not stated)	-1	1	-13	-3	-28	-15	.	.
CC(C)(C)NC(=O)C[n+]1ccc(C(N)=O)cc1	26	6	-3	4	-4	2	.	.
CC(C)Cc1ccc(C(C)C(=O)Nc2ccccc2O)cc1 (configuration not stated)	29	77*	69*	82*	92*	101*	89*	94*
CC1CCc2cc(F)ccc2N1C(=O)c1cccnc1 (configuration not stated)	-1	0	26*	-11	-8	-10	-5	1
Cc1cc[n+](CC(=O)Nc2ccccc2)cc1	7	3	-5	-4	13	-6	.	.
COc1cccc(CC2(CO)CCCN(Cc3c(C)cc(C)cc3-n3cccn3)C2)c1 (configuration not stated)	8	1	.	-13	6	-34	.	9
CCOC(=O)C1CCN(C(=O)c2ccc3c(c2)NC(=O)/C(=C\c2ccc(C)cc2)S3)CC1	7	4	33*	-38	-7	-33	22	46*
O=C1N=C(N2CCOCC2)S/C1=C/c1cccs1	25	2	4	-1	-12	-16	.	.
O=C(OC1CCN(c2ccc([N+](=O)[O-])cc2)CC1)c1ccccc1	26	5	29*	3	14	-5	47*	68*
CCOc1ccc(OCCC(=O)OCC(=O)Nc2ccc(C)c(S(=O)(=O)N3CCCCC3)c2)cc1	15	9	.	-6	35	-3	.	.
COc1ccc(CNC(=O)COC(=O)/C=C/c2cccs2)cc1	8	3	4	-14	-20	-27	.	.
CC(C)CC(=O)N1CCN(c2ccc([N+](=O)[O-])c(NCc3ccccc3)c2)CC1	16	6	36*	-32	5	-25	26*	45*
Cc1ccccc1N1C(=O)c2ccccc2N2C(=O)c3ccccc3C12 (configuration not stated)	23	-1	5	-2	-11	-8	.	.
CC(=O)c1ccc(-n2nnnc2SCC(=O)N2CCc3ccccc3C2)cc1	.	16	29*	.	9	.	10	12
CCCNC(=O)C(Cc1ccc(Cl)cc1)NC(=O)c1ccc(C#N)cc1 (configuration not stated)	1	11	.	-7	2	-22	.	.
Cc1ccccc1OCCn1c(=O)oc2ccccc21	25	17	10	3	26	-3	.	.
CCn1c(=O)oc2cc(NC(=O)CCl)ccc21	5	2	-4	8	-3	-7	.	.
COc1ccc(/C=C(/NC(=O)c2ccccc2Cl)C(=O)NCCCC(=O)O)cc1	9	8	-5	-14	1	-10	.	.
Cc1nccc(-c2cccc(N/N=C(\C#N)C(=O)c3ccccc3)c2)n1	69	3	-25	7	-21	-15	.	.
COc1cc(C2C(C(=O)c3ccco3)=C(O)C(=O)N2CC2CCCO2)ccc1O (configuration not stated)	21	0	-9	2	-2	-1	.	.
OC[C@@H]1CN(Cc2ccccc2)C[C@H](n2ccc3c(N4CCCC4)ncnc32)O1	.	0	.	.	-9	.	.	.
Cc1ccc2nc(C)c3c(c2c1)N(c1ccc(F)cc1)CC3	9	6	35*	-11	-30	-7	42*	31*
CCN(CC)c1ccc(/C=C/c2ccc3ccc(OC)cc3[n+]2CC)cc1	33	7	47*	59*	6	28	65*	65*
CCN(CC)S(=O)(=O)c1ccc(NC(=O)c2ccc(N(C)S(C)(=O)=O)cc2)cc1	17	14	32*	-13	-4	-6	44*	58*
SMILES	OX1R antag-1	TAAR1 agonist	GPR7 antag	CHO parental Ca	TAAR1 antag	OX1R antag-2	GPR7 antag cf	MCHR1 antagonist
CC(=O)Nc1cncc(-c2cccc(S(C)(=O)=O)c2)n1	.	0	.	.	-2	.	.	.
O=C(CCN1CCc2ccccc2C1)c1ccc2c(c1)OCCO2	11	.	23*	-11	.	-36	12	22*
COc1ccc(N(CC(=O)NCCSc2ccccn2)S(=O)(=O)c2ccccc2)cc1Cl	19	9	-13	-21	18	-23	.	.
CCN(C(=O)c1cc2c(s1)-c1ccccc1OC2)c1cc(OC)ccc1OC	14	0	31*	35*	-9	-8	50*	56*
Cc1cc(Cl)ccc1OCC(O)CNCCc1ccc(S(N)(=O)=O)cc1 (configuration not stated)	1	3	68*	-5	8	-14	66*	73*
COC(=O)C1=C(C)N(Cc2ccccc2C(F)(F)F)C(=NCc2cccc(C(F)(F)F)c2)NC1CCc1ccccc1 (configuration not stated)	.	2	.	.	-19	.	.	.
CC(=O)N1CN(C2CCCC2)Cc2c1sc1c2CCCC1	12	1	24*	-13	16	-24	17	13
O=C(O)CSCC(=O)N1CCN(c2ncnc3scc(-c4ccccc4)c23)CC1	4	-1	1	-5	11	-18	.	.
COc1cc(CN(CCN(C)C)Cc2ccccc2)ccc1OCc1ccccc1	-6	24	44*	-16	-9	-20	57*	34*
O=C(NCc1ccc2c(c1)OCO2)C(=O)NCC1OCCN1S(=O)(=O)c1ccc(Br)cc1 (configuration not stated)	7	3	29*	-10	2	-3	22	40*
Cc1ccc(S(=O)(=O)N(C)S(=O)(=O)c2ccc(C#N)cc2)cc1	9	.	25*	-4	.	-16	19	25*
Cc1noc(C(=O)Nc2sc3c(c2C#N)CCC3)c1Cl	37	6	-3	-3	-20	-16	.	.
CCOc1ccc(NC(=S)N2CCC(NC(=O)C3CCCCC3)CC2)cc1	14	11	28*	3	-24	-6	-8	3
CC(C)c1ccc(NC(=O)Nc2nnc([C@H]3C[C@H](O)[C@@H](CO)O3)s2)cc1	.	5	.	.	-9	.	.	.
CC(CC(=O)N1CCN(c2cccc(Cl)c2)CC1)S(=O)(=O)c1ccc2c(c1)NC(=O)CO2 (configuration not stated)	60*	17	28*	78*	79*	57*	37*	77*
CCOC(=O)c1cnc(-n2nc(C)cc2C)nc1NC1CCCCC1	15	31	28*	71*	23	74*	77*	73*
